Consider ten molecules from ChEMBL document CHEMBL3259704, “Second generation steroidal 4-aminoquinolines are potent, dual-target inhibitors of the botulinum neurotoxin serotype A metalloprotease and P. falciparum malaria” (J Med Chem, 2014).

Series [1] concerns Plasmodium falciparum. The experiment in a line: Antimalarial activity against CQ-resistant, MFQ-susceptible Plasmodium falciparum W2 clone Indochina 1 isolate assessed as inhibition of parasite proliferation by MSF assay. In kind it is functional, organism-based. In short, it runs like this:
(§1)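 SYBR Green I fluorescence (MSF) microtiter drug-sensitivity assay: malarial DNA content is the measure of in vitro parasite proliferation. Resistance index is the IC90 ratio of the resistant strain to D6.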

Series [2] is described as follows: Selectivity index, ratio of IC50 for human HepG2 cells to IC50 for CQ-resistant, MFQ-susceptible Plasmodium falciparum W2 clone Indochina 1 isolate. Conditions: read-out: Ratio IC50. In kind it is toxicity, cell-based.
Series [3] deals with Botulinum neurotoxin type A (Clostridium botulinum, UniProt P0DPI0). The experiment in a line: Inhibition of Clostridium botulinum recombinant BoNT/A light chain using N-terminal acetylated, C-terminal aminated SNAP-25 (187-203) as substrate by reverse-phase HPLC analysis. The method in brief:
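Same HPLC LC cleavage assay (pH 7.3 HEPES/Tween, BSA, excess Zn, 37 °C). […] Ki comes from velocity versus substrate at several inhibitor levels, globally fit to a competitive model.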

A short description of series [4]: Selectivity index, ratio of IC50 for human HepG2 cells to IC50 for CQ, MFQ-resistant Plasmodium falciparum TM91C235 clone Southeast asian isolate. In kind it is toxicity, cell-based. Conditions: read-out: Ratio IC50.
For series [5], the system named is Plasmodium falciparum. The experiment in a line: Resistance index, ratio of IC90 for CQ-resistant, MFQ-susceptible Plasmodium falciparum W2 clone Indochina 1 isolate to IC90 for CQ, MFQ-susceptible Plasmodium falciparum D6 clone Sierra 1/UNC isolate. In kind it is functional. In short, it runs like this:
as §1

The target in series [6] is Botulinum neurotoxin type A (Clostridium botulinum) (UniProt P0DPI0). The experiment in a line: Inhibition of Clostridium botulinum recombinant BoNT/A light chain using N-terminal acetylated, C-terminal aminated SNAP-25 (187-203) as substrate at 20 uM by reverse-phase HPLC analysis. The method in brief: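 Recombinant BoNT/A LC with SNAP-25 187–203 peptide substrate in 40 mM HEPES–0.05% Tween, pH 7.3, with 0.5 mg/mL BSA and 50 μM excess Zn, at 37 °C. Quenched with TFA; reverse-phase HPLC product/substrate peak areas give percent inhibition, run in duplicate.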
Botulinum neurotoxin type A (Clostridium botulinum), sequence (P0DPI0 2-448 limits assumed): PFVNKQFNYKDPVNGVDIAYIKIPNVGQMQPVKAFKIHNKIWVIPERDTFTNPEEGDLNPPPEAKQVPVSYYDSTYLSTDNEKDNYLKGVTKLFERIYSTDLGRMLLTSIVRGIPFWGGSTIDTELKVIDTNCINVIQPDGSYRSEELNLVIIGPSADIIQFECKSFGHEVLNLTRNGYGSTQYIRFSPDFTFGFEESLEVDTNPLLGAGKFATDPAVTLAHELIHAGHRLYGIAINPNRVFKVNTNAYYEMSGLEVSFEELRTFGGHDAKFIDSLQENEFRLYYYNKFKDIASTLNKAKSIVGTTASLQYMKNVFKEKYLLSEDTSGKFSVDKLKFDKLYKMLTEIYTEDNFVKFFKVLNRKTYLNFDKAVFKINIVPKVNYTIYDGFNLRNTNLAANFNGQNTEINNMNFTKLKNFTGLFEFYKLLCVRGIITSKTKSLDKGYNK

Series [7] in a line: Selectivity index, ratio of IC50 for human HepG2 cells to IC50 for CQ, MFQ-susceptible Plasmodium falciparum D6 clone Sierra 1/UNC isolate. Conditions: read-out: Ratio IC50. The format is toxicity, cell-based.
The test system of series [8] is Plasmodium falciparum. The experiment in a line: Resistance index, ratio of IC90 for CQ, MFQ-resistant Plasmodium falciparum TM91C235 clone Southeast asian isolate to IC90 for CQ, MFQ-susceptible Plasmodium falciparum D6 clone Sierra 1/UNC isolate. In kind it is functional. In short, it runs like this: as §1
The subject of series [9] is Plasmodium falciparum. The experiment in a line: Antimalarial activity against CQ, MFQ-susceptible Plasmodium falciparum D6 clone Sierra 1/UNC isolate assessed as inhibition of parasite proliferation by MSF assay. In kind it is functional, organism-based. In short, it runs like this: as §1
Series [10] concerns Plasmodium falciparum. The experiment in a line: Antimalarial activity against CQ, MFQ-resistant Plasmodium falciparum TM91C235 clone Southeast asian isolate assessed as inhibition of parasite proliferation by MSF assay. In kind it is functional, organism-based. In short, it runs like this: as §1
In another series the test system is HepG2. The experiment in a line: Cytotoxicity against human HepG2 cells assessed as cell viability after 48 hrs by MTT assay. In kind it is cell-based. As to conditions: HepG2, 48 h. For orientation: Formazan colour is commonly taken as a measure of viable cells.

Botulinum neurotoxin type A, sequence (P0DPI0 2-448 limits assumed): as above

In the case of `CC(=O)O[C@@H]1CC[C@@]2(C)[C@@H](C1)C[C@@H](OC(C)=O)[C@@H]1[C@@H]2C[C@H](OC(C)=O)[C@]2(C)[C@@H]([C@H](C)CCCN(C)CCCNc3ccnc4cc(Cl)ccc34)CC[C@@H]12`, the half-maximal inhibitory concentration (IC50) – broadly, the concentration that gives 50% inhibition – came out at 11.8 nM in the series on Plasmodium falciparum [1]; 4480 nM in series [3]; 6.91 nM in the series on Plasmodium falciparum [9]; 22.3 nM with Plasmodium falciparum [10]; 1580 nM in the series on HepG2. The IC90 – broadly, the point of the concentration-response curve where the effect stands at 90% – is 16.9 nM with Plasmodium falciparum [1], 10.5 nM in the series with Plasmodium falciparum [9] and 47.3 nM with Plasmodium falciparum [10]. The selectivity ratio in series [2] amounted to 134; in series [4] it was 71; in [7], 229. The Ki (in general, a measure of affinity in units of concentration, obtained from inhibition or displacement) in series [3] was 7690 nM. The Ratio with Plasmodium falciparum [5] is 1.61; in the series with Plasmodium falciparum [8], 4.52. For the same molecule, the inhibition (as a rule, the drop in the measured response relative to a control, in per cent) in [6] is 61.1%.

Turning to `CC(=O)O[C@H]1C[C@H]2[C@@H]([C@H](OC(C)=O)C[C@@H]3C[C@H](NS(C)(=O)=O)CC[C@@]32C)[C@@H]2CC[C@H]([C@H](C)CCCNCCNc3ccnc4cc(Cl)ccc34)[C@@]12C`, the IC50 with Plasmodium falciparum [1] was found to be 44.6 nM; in series [3], 5090 nM; with Plasmodium falciparum [9] it was 19.4 nM; with Plasmodium falciparum [10], 26.4 nM; in the series with HepG2 it was 5850 nM. For the same molecule, the 90% effect concentration (IC90) came to 71.1 nM in the series on Plasmodium falciparum [1], 53 nM in the series on Plasmodium falciparum [9] and 45.6 nM in the series on Plasmodium falciparum [10]. Besides, the results for the selectivity ratio in series [2], in series [4] and in series [7] were 131, 222 and 301, respectively. In addition, the Ratio in the series on Plasmodium falciparum [5] was determined as 1.34; in the series with Plasmodium falciparum [8], 0.86. The inhibition in series [6] was 74.4%.

`CC(=O)O[C@H]1C[C@H]2[C@@H]([C@H](OC(C)=O)C[C@@H]3C[C@H](NC(=O)OC(C)(C)C)CC[C@@]32C)[C@@H]2CC[C@H]([C@H](C)CCCN(C)CCNc3ccnc4cc(Cl)ccc34)[C@@]12C`: the IC50 in the series on Plasmodium falciparum [1] was found to be 8.05 nM; in series [3] it was 6780 nM; in the series with Plasmodium falciparum [9], 8.93 nM; in the series on Plasmodium falciparum [10], 16.3 nM; in the series on HepG2, 2360 nM. Besides, the concentration for an effect of 90% (IC90) in the series on Plasmodium falciparum [1] was found to be 11.7 nM; with Plasmodium falciparum [9], 10.9 nM; with Plasmodium falciparum [10], 22.6 nM. Further, the selectivity ratio is 293 in [2], 144 in series [4] and 264 in series [7]. In addition, the Ratio in the series with Plasmodium falciparum [5] is on record as 1.07; with Plasmodium falciparum [8] it was 2.07. The inhibition in series [6] came out at 30%.

As to `CC(=O)O[C@H]1C[C@H]2[C@@H]([C@H](OC(C)=O)C[C@@H]3C[C@H](N)CC[C@@]32C)[C@@H]2CC[C@H]([C@H](C)CCCN(C)CCCNc3ccnc4cc(Cl)ccc34)[C@@]12C`, the IC50 was found to be 110 nM in the series with Plasmodium falciparum [1]; 1130 nM in series [3]; 112 nM in the series on Plasmodium falciparum [9]; 100 nM with Plasmodium falciparum [10]; 4970 nM with HepG2. Also, the 90% effect concentration (IC90) with Plasmodium falciparum [1] came to 153 nM; in the series with Plasmodium falciparum [9], 150 nM; in the series with Plasmodium falciparum [10] it was 128 nM. The figures for the selectivity ratio in series [2], in series [4] and in series [7] were 45, 50 and 44, respectively. For the same molecule, the values for the Ratio with Plasmodium falciparum [5] and with Plasmodium falciparum [8] were 1.02 and 0.85, respectively. For the same molecule, the inhibition in series [6] worked out at 81.4%.

On to `CC(=O)O[C@H]1C[C@H]2[C@@H]([C@H](OC(C)=O)C[C@@H]3C[C@H](NC(=O)OC(C)(C)C)CC[C@@]32C)[C@@H]2CC[C@H]([C@H](C)CCCNCCNc3ccnc4cc(Cl)ccc34)[C@@]12C`, for which the IC50 with Plasmodium falciparum [1] was 7.34 nM; in series [3], 4900 nM; in the series on Plasmodium falciparum [9] it was 24.1 nM; with Plasmodium falciparum [10], 27.6 nM; with HepG2, 12800 nM. In addition, the IC90 was determined as 12.3 nM in the series on Plasmodium falciparum [1], 29.5 nM in the series on Plasmodium falciparum [9] and 51.9 nM with Plasmodium falciparum [10]. In addition, the selectivity ratio in [2] turned out to be 1740; in series [4], 464; in [7] it was 531. Moreover, the Ratio with Plasmodium falciparum [5] worked out at 0.42; with Plasmodium falciparum [8], 1.76. Further, the inhibition in [6] was found to be 67.4%.

In the case of `CC(=O)O[C@H]1C[C@H]2[C@@H]([C@H](OC(C)=O)C[C@@H]3C[C@H](N)CC[C@@]32C)[C@@H]2CC[C@H]([C@H](C)CCCNCCCNc3ccnc4cc(Cl)ccc34)[C@@]12C`, the IC50 in the series with Plasmodium falciparum [1] was found to be 195 nM; in [3], 1040 nM; with Plasmodium falciparum [9], 138 nM; with Plasmodium falciparum [10] it was 243 nM; with HepG2, 10400 nM. Also, the IC90 with Plasmodium falciparum [1] came out at 282 nM; with Plasmodium falciparum [9], 234 nM; in the series with Plasmodium falciparum [10], 347 nM. In addition, the selectivity ratio in series [2] stood at 54; in series [4] it was 43; in [7], 75. Also, in series [3], the Ki was determined as 3450 nM. Besides, the Ratio in the series with Plasmodium falciparum [5] was 1.21; in the series on Plasmodium falciparum [8], 1.49. The inhibition in series [6] came to 84.8%.

On to `CC(=O)N[C@@H]1CC[C@@]2(C)[C@@H](C1)C[C@@H](OC(C)=O)[C@@H]1[C@@H]2C[C@H](OC(C)=O)[C@]2(C)[C@@H]([C@H](C)CCCNCCCNc3ccnc4cc(Cl)ccc34)CC[C@@H]12`, for which the 50% inhibitory concentration (IC50) in the series on Plasmodium falciparum [1] was 26.4 nM; in series [3], 4920 nM; in the series on Plasmodium falciparum [9], 12.8 nM; in the series with Plasmodium falciparum [10], 28.1 nM; in the series with HepG2, 1450 nM. The IC90 in the series on Plasmodium falciparum [1] was determined as 35.8 nM; with Plasmodium falciparum [9] it was 36.5 nM; in the series on Plasmodium falciparum [10], 39.9 nM. Further, the selectivity ratio in [2] came to 55; in series [4], 51; in [7] it was 114. Besides, the Ratio with Plasmodium falciparum [5] is 0.98; in the series on Plasmodium falciparum [8], 1.09. For the same molecule, in [6], the inhibition came out at 77.3%.

As to `CC(=O)O[C@@H]1CC[C@@]2(C)[C@@H](C1)C[C@@H](OC(C)=O)[C@@H]1[C@@H]2C[C@H](OC(C)=O)[C@]2(C)[C@@H]([C@H](C)CCCN(C)CCNc3ccnc4cc(Cl)ccc34)CC[C@@H]12`, the IC50 stood at 18.6 nM with Plasmodium falciparum [1], 7.47 nM in the series on Plasmodium falciparum [9], 23 nM in the series on Plasmodium falciparum [10] and 1810 nM in the series on HepG2. Moreover, the concentration for an effect of 90% (IC90) in the series with Plasmodium falciparum [1] came to 38.6 nM; with Plasmodium falciparum [9], 19.1 nM; in the series on Plasmodium falciparum [10] it was 32.9 nM. Moreover, the selectivity ratio in series [2] was found to be 98; in [4], 79; in series [7] it was 242. In series [3], the Ki was determined as 34500 nM. Further, the Ratio in the series with Plasmodium falciparum [5] is given as 2.03; in the series on Plasmodium falciparum [8], 1.73. Further, the inhibition in [6] worked out at 33.3%.

With `CC(=O)O[C@@H]1CC[C@@]2(C)[C@@H](C1)C[C@@H](OC(C)=O)[C@@H]1[C@@H]2C[C@H](OC(C)=O)[C@]2(C)[C@@H]([C@H](C)CCCNCCCNc3ccnc4cc(Cl)ccc34)CC[C@@H]12`, the 50% inhibitory concentration (IC50) stood at 9.42 nM in the series on Plasmodium falciparum [1]; 2280 nM in series [3]; 9.72 nM in the series with Plasmodium falciparum [9]; 14.5 nM in the series on Plasmodium falciparum [10]; 980 nM with HepG2. Further, the IC90 stood at 19 nM in the series with Plasmodium falciparum [1], 13.8 nM in the series with Plasmodium falciparum [9] and 31.9 nM in the series with Plasmodium falciparum [10]. In addition, the selectivity ratio in series [2] was 104; in series [4] it was 67; in series [7], 101. The Ki in [3] is 5670 nM. Also, the figures for the Ratio in the series on Plasmodium falciparum [5] and with Plasmodium falciparum [8] were 1.38 and 2.31, respectively. In series [6], the inhibition is 81.4%.

In the case of `C[C@@H]1CC[C@H]2[C@@H](C)C(=O)O[C@@H]3O[C@@]4(C)CC[C@@H]1[C@]32OO4` [ARTEMISININ], the IC50 in the series on Plasmodium falciparum [1] turned out to be 6.7 nM; with Plasmodium falciparum [9] it was 9 nM; in the series with Plasmodium falciparum [10] it was 13.4 nM. Further, the IC90 in the series with Plasmodium falciparum [1] came out at 11.5 nM; in the series with Plasmodium falciparum [9] it was 12.8 nM; in the series on Plasmodium falciparum [10] it was 17.4 nM. The Ratio in the series on Plasmodium falciparum [5] was 0.9; in the series with Plasmodium falciparum [8], 1.36.
